Measured values from publication PMC8790739 (JACS Au, 2022).

Assays:
tobacco BY-2 cells = experiment: Peptide-mediated Citrine transduction; format: cell-based, Nicotiana tabacum; conditions: for Citrine internalization into BY-2 cells at lower peptide concentrations: 9 nM–9 μM peptide (low concentrations), Figure S2; for Citrine fluorescence in the nuclei of BY-2 cells: 1 h incubation
Method in brief: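 Exponentially growing BY-2 cells (OD600 0.5) mixed in a glass-bottom dish with Citrine plus peptide, or with individual peptide domains as controls, for 1 h at 26 °C. Citrine-only cells served as control. Uptake was imaged directly by confocal microscopy at Ex/Em 488/515–580 nm.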

E. gracilis cells [1] = experiment: Evans blue viability assay, E. gracilis; format: cell-based, Euglena gracilis; conditions: 9 nM–90 μM peptide, 3 h at 26 °C, n = 3, Figure 2C
Method in brief: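 Euglena gracilis was grown in CM medium pH 3.5 (26 °C, 100 rpm) to OD730 0.23, then incubated with peptide (9 nM–90 μM) for 3 h at 26 °C. Cells pelleted and stained with Evans blue 150 μg/mL for 20 min, washed three times, then live and dead cells counted microscopically. Viability = live/dead ratio relative to untreated cells. Three biological replicates, mean ± SD.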

O. sativa calli [2] = experiment: Evans blue viability assay, O. sativa calli; format: cell-based, Oryza sativa; conditions: 1 h, vacuum/compression infiltration, n = 4, Figure 2A, particularly dTat-Sar-EED5
C. reinhardtii cells [3] = experiment: Peptide-mediated Citrine transduction; format: cell-based, Chlamydomonas reinhardtii; conditions: 156 nM peptide, Citrine 100 μg/mL, 20 min (b14 says 3 h), CLSM, Figure 2D
Method in brief: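 Log-phase Chlamydomonas cells suspended in TAP containing 156 nM peptide, 100 μg/mL Citrine and 40 mM sucrose, for 20 min. Cells washed and mounted on slides; Citrine-only cells served as control. Confocal imaging: Citrine at Ex/Em 488/520–550 nm, chlorophyll at 488/660–720 nm.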

E. gracilis cells [4] = experiment: Peptide-mediated Citrine transduction; format: cell-based, Euglena gracilis; conditions: 9 μM peptide, Citrine 100 μg/mL, 3 h at 26 °C, CLSM, Figure 2D
Method in brief: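 Euglena suspension (OD730 0.23) exposed to Citrine with or without peptide in culture medium in a 96-well plate, 3 h at 26 °C, shaking at 100 rpm. Confocal imaging: Citrine at Ex/Em 488/520–550 nm, chlorophyll at 488/660–720 nm.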

C. reinhardtii cells [5] = experiment: Colony formation viability assay, C. reinhardtii; format: cell-based, Chlamydomonas reinhardtii; conditions: for Cell death in C. reinhardtii (colony formation assay): 2.5 μM peptide, 20 min in TAP medium with 40 mM sucrose, n = 3, Figure 2C
Method in brief: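 Log-phase Chlamydomonas reinhardtii wild-type cc125+ (2 days after subculture, grown in TAP at 23 °C under constant light) exposed to peptide (39 nM–2.5 μM) for 20 min in TAP with 40 mM sucrose. Cells washed, plated on TAP agar, colonies counted. Viability = colonies with peptide ÷ colonies without. Three biological replicates, mean ± SD.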

A. thaliana cotyledons [6] = experiment: Evans blue viability assay, A. thaliana cotyledons; format: cell-based, Arabidopsis thaliana; conditions: 1 h, vacuum/compression infiltration, n = 4, Figure 2A, particularly dTat-Sar-EED5
M. polymorpha sporelings [7] = experiment: Evans blue viability assay, M. polymorpha sporelings; format: cell-based, Marchantia polymorpha; conditions: 1 h at 22 °C, n = 4, Figure 2A
Method in brief: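 Marchantia polymorpha sporelings (Tak-1 × Tak-2 cross, held 4 days in water) incubated with peptide for 1 h at 22 °C, then stained with Evans blue 150 μg/mL. Stained (dead) and unstained (live) cells counted; viability taken from live/dead ratio. Boiled sporelings (95 °C, 10 min) served as 100% dead. Four biological replicates, mean ± SE, Dunnett's T3 versus 0 μM.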

M. polymorpha sporelings [8] = experiment: Peptide-mediated Citrine transduction; format: cell-based, Marchantia polymorpha; conditions: 90 μM peptide, Citrine 200 μg/mL, 1 h at 22 °C, CLSM, Figure 2B
Method in brief: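 Sporelings incubated 1 h at 22 °C in solution with 90 μM peptide and 200 μg/mL Citrine; Citrine alone served as control. Time-gated confocal detection (0.5–12.0 ns) at Ex/Em 510/546–566 nm.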

A. thaliana cotyledons [9] = experiment: Peptide-mediated Citrine transduction; format: cell-based, Arabidopsis thaliana; conditions: 90 μM peptide, Citrine 200 μg/mL, CLSM, Figure 2B
Method in brief: (§1)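 Col-0 cotyledons (seedlings 7–9 days) or Nipponbare calli (1 week on N6D, 30 °C, constant light) vacuum/compression-infiltrated with 200 μg/mL Citrine, with 90 μM peptide or alone as control. Incubation 1 h: cotyledons at 22 °C, calli at 30 °C. Washed twice with 1/2 MS plus 1% sucrose; confocal imaging at Ex/Em 488/515–560 nm.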

O. sativa calli [10] = experiment: Peptide-mediated Citrine transduction; format: cell-based, Oryza sativa; conditions: 90 μM peptide, Citrine 200 μg/mL, CLSM, Figure 2B
Method in brief: as §1

[11] = tested on: tobacco (Nicotiana tabacum) Bright Yellow-2 (BY-2) cells; experiment: Evans blue cell viability assay, BY-2 cells; format: cell-based
[12] = tested on: A. thaliana root epidermal cells; experiment: FM4-64 uptake into A. thaliana roots; format: cell-based, Arabidopsis thaliana; conditions: dTat-Sar-EED4 30 μM, FM4-64 10 μM, Figure 4B
Method in brief: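 Roots of Col-0 seedlings (7–9 days) pretreated 30 min at 25 °C in 1/2 MS with 0.6% v/v DMSO or 30 μM ES9-17. FM4-64 (10 μM) then added, ± peptide, for 30 min at 25 °C in the dark. Confocal imaging at Ex/Em 488/620–680 nm. Mean intensity of manually segmented whole cytoplasm was divided by that of the apical plasma membrane, for more than 100 cells from 8 roots.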

[13] = 90 μM peptide, Citrine 100 μg/mL, CLSM, Figure 1D

Substance: (Sar)6-GFWFG [Sar-EED5]
- Citrine uptake by BY-2 cells with individual peptide domains (tobacco BY-2 cells; 90 μM of each peptide domain, 1 h, Citrine 100 μg/mL, CLSM, Figure 1D): did not show Citrine uptake

Substance: rrrqrrkkr-(Sar)6-GFWFG [dTat-Sar-EED5]
- Cytotoxicity toward E. gracilis (E. gracilis cells [1]): Neither peptide exhibited cytotoxicity
- Concentrations at which toxic to O. sativa calli (O. sativa calli [2]): ≥ 90 µM
- Citrine internalization into C. reinhardtii (C. reinhardtii cells [3]): Citrine was internalized
- Citrine internalization into E. gracilis (E. gracilis cells [4]): Citrine was internalized
- Citrine internalization into BY-2 cells at lower peptide concentrations (tobacco BY-2 cells; CLSM): negligible Citrine uptake
- Citrine fluorescence in the nuclei of BY-2 cells (tobacco BY-2 cells; [13]): detected Citrine fluorescence in the nuclei of some cells
- Cell death in C. reinhardtii (colony formation assay) (C. reinhardtii cells [5]): induced severe cell death
- Concentrations at which toxic to A. thaliana cotyledons (A. thaliana cotyledons [6]): ≥ 90 µM
- Cell death in M. polymorpha sporelings (M. polymorpha sporelings [7]): did not cause severe cell death

Substance: rrrqrrkkr-(Sar)6-GWWG [dTat-Sar-EED4]
- Cytotoxicity toward E. gracilis (E. gracilis cells [1]): Neither peptide exhibited cytotoxicity
- Concentrations at which toxic to O. sativa calli (O. sativa calli [2]): ≥ 90 µM
- Citrine internalization into M. polymorpha sporelings (M. polymorpha sporelings [8]): Citrine internalization was observed
- Transfer of Citrine to the nucleus in A. thaliana cotyledon cells (A. thaliana cotyledons [9]; 1 h): appeared to be transferred to the nucleus
- Citrine internalization into A. thaliana cotyledons (A. thaliana cotyledons [9]; 1 h at 22 °C): Citrine internalization was observed
- Citrine internalization into BY-2 cells at lower peptide concentrations (tobacco BY-2 cells; CLSM): no Citrine internalization was observed
- Citrine fluorescence in the nuclei of BY-2 cells (tobacco BY-2 cells; [13]): detected Citrine fluorescence in the nuclei of some cells
- Citrine internalization into BY-2 cells, time-lapse CLSM (tobacco BY-2 cells; 90 μM peptide, Citrine 100 μg/mL, Figure 1C, Movies S1, S2): rapid internalization of Citrine into BY-2 cells within a few minutes
- Cell death in C. reinhardtii (colony formation assay) (C. reinhardtii cells [5]): induced severe cell death
- Toxicity to C. reinhardtii cells compared between the two peptides (C. reinhardtii cells [5]; concentrations of 156 nM or more, 20 min, colony formation assay, Figure 2C): slightly more toxic
- Transfer of Citrine to the nucleus in O. sativa calli (O. sativa calli [10]; 1 h): such behavior was not detected
- Citrine internalization into O. sativa calli (O. sativa calli [10]; 1 h at 30 °C): Citrine internalization was observed
- Cytotoxicity to BY-2 cells after prolonged treatment ([11]; 90 μM for up to 48 h, n = 3, Figure S1): did not result in significant cytotoxicity
- Toxicity to BY-2 cells compared between the two peptides ([11]; 1 h treatment, 9 μM to 9 mM, Figure 1B): less toxic than dTat-Sar-EED5
- Concentrations at which toxic to A. thaliana cotyledons (A. thaliana cotyledons [6]): ≥ 90 µM
- Cell death in M. polymorpha sporelings (M. polymorpha sporelings [7]): did not cause severe cell death
- Enhancement of FM4-64 uptake, DMSO-treated samples ([12]; DMSO 0.6% v/v): slight
- Enhancement of FM4-64 uptake, ES9-17-treated samples ([12]; ES9-17 30 μM): more pronounced
